Data on four compounds can be found in ChEMBL document CHEMBL1126218, “N-(5,5-diacetoxypent-1-yl)doxorubicin: a new intensely potent doxorubicin analogue” (J Med Chem, 1992).

Data set [1] deals with CHO. Kind of data set: The compound was tested in vitro for growth inhibition of Chinese Hamster Ovary(CHO) cells. In kind it is functional, cell-based. The conditions noted are these: Cricetulus griseus. The method, boiled down:
(§1)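 Exponentially growing CHO cells, or the P-glycoprotein-overexpressing doxorubicin-resistant CHO/DOX subline, were seeded at 1.5 × 10⁴ cells/mL in McCoy's 5A with 10% FCS. They were exposed to at least 7 concentrations (2 × 10⁻¹² to 2 × 10⁻⁵ M) for 6 days at 37 °C. Cells were then formaldehyde-fixed, crystal-violet-stained and counted microscopically. IC50 (50% growth inhibition versus untreated controls) was taken from dose–response curves, mean of duplicates.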

Data set [2] concerns CHO. Kind of data set: The compound was tested in vitro for growth inhibition of subline (CHO/DOX) with acquired resistance to doxorubicin. In kind it is functional, cell-based. As to conditions: Cricetulus griseus. The method, boiled down:
as §1

Data set [3] in a line: Half life period in the absence or presence of pig liver carboxylate esterase at 25 degrees C in aqueous solution of 0.05 M acetate buffer at pH 4.0. In kind it is ADME. As to conditions: in vivo. Summed up:
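Drug at 20 μM in 0.05 M acetate buffer, pH 4.0, no enzyme. Aliquots were taken at set times (about 2–250 h) and the parent drug measured by reverse-phase C-18 HPLC (CH3CN–0.05 N acetate pH 4.0, 2:3). Half-life came from linear least-squares regression of pseudo-first-order loss.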

In data set [4] the test system is carboxylate esterase. Kind of data set: Half life period in the absence or presence of pig liver carboxylate esterase at 25 degrees C in aqueous solution of C + esterase (10-fold unit equiv). In kind it is ADME. The method, boiled down:
(§2)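 Drug at 20 μM in 0.05 M phosphate buffer, pH 7.4, pre-equilibrated, then given porcine liver carboxylate esterase (200 units/mg) at 2, 5, 10 or 20 units per μmol substrate. At 0.25–60 min samples were vortexed and centrifuged, and the supernatant measured for parent drug by C-18 HPLC. Half-life came from pseudo-first-order least-squares regression.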

The subject of data set [5] is carboxylate esterase. The data set is described as follows: Half life period in the absence or presence of pig liver carboxylate esterase at 25 degrees C in aqueous solution of C + esterase (2-fold unit equiv). In kind it is ADME. Summed up:
as §2

Data set [6] relates to carboxylate esterase. The data set is described as follows: Half life period in the absence or presence of pig liver carboxylate esterase at 25 degrees C in aqueous solution of C + esterase (20-fold unit equiv). In kind it is ADME. The method, boiled down:
as §2

Data set [7] concerns carboxylate esterase. Kind of data set: Half life period in the absence or presence of pig liver carboxylate esterase at 25 degrees C in aqueous solution of C + esterase (5-fold unit equiv). In kind it is ADME. Summed up: as §2
Data set [8] can be described thus: Half life period in the absence or presence of pig liver carboxylate esterase at 25 degrees C in aqueous solution of 0.05 M phosphate buffer at pH 7.4. The conditions noted are these: 0.05 M phosphate buffer (aqueous solution).

Several values for one entry are separate records, joined by “and”; a condition that tells them apart may be missing. Identical values can stand only once.

As to `COc1cccc2c1C(=O)c1c(O)c3c(c(O)c1C2=O)CC(O)(C(=O)CO)CC3OC1CC(NCCCCCOC(C)=O)C(O)C(C)O1` (centres undefined), the IC50 – broadly, the concentration needed to halve the response being measured – in the data set with CHO [1] was determined as 83 nM; in the data set on CHO [2], 350 nM.
Taken in the same sequence, the figures for `CCCCCNC1CC(OC2CC(O)(C(=O)CO)Cc3c(O)c4c(c(O)c32)C(=O)c2c(OC)cccc2C4=O)OC(C)C1O` (centres undefined) were 57 nM and 420 nM.
Taken in the same sequence, the figures for `COc1cccc2c1C(=O)c1c(O)c3c(c(O)c1C2=O)C[C@@](O)(C(=O)CO)C[C@@H]3O[C@H]1C[C@H](N)[C@H](O)[C@H](C)O1` [DOXORUBICIN] were 60 nM and 6000 nM.
With `COc1cccc2c1C(=O)c1c(O)c3c(c(O)c1C2=O)CC(O)(C(=O)CO)CC3OC1CC(NCCCCC(OC(C)=O)OC(C)=O)C(O)C(C)O1.Cl` (centres undefined), in data set [3], the T1/2 was > 240 h and 97 h. Besides, the half-life (in general, how long it takes for the measured level to halve) in the data set with carboxylate esterase [4] was 1 min; with carboxylate esterase [5], 27 min; in the data set on carboxylate esterase [6], 0.333 min; in the data set with carboxylate esterase [7], 4 min; in data set [8] it was 1440 min. Besides, the IC50 in the data set on CHO [1] amounted to 0.4 nM; with CHO [2] it was 0.7 nM.
